Beta apoptosis – blocks beta cell apoptosis. AID 435005. protection from apoptosis, % (test concentration not listed). INS-1E cytokine-induced death, ATP luminescence, 48 h; percent of positive-control rescue, neutral wells zero. 300,000 tested, 0.8% active;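 active = Every replicate reaches about 75%, or at least half do and their mean reaches it too, limit read from the data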;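 also: 0% = cytokine-treated negative control wells and 100% = positive control rescue; higher means more ATP so stronger rescue from cytokine killing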
SKKanGAS inh – blocks kanamycin growth of S. pyogenes SKKanGAS strain; BacTiter-Glo, 6 h; inhibition, % at 7.5 µM; 300,000 tested, 1.3% active; AID 1662;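 active = mean replicate score, as percent of positive control median, at least 50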;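 also: strain carries kanamycin resistance gene driven by streptokinase promoter and grows in 40 µg/ml kanamycin; loss of luminescence reflects streptokinase promoter inhibition or plain growth inhibition; 0% = median of DMSO wells and 100% = positive control at its reference dose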
CSC inhib – blocks cancer stem cells. cancer stem cell-like cells viability, luminescence. inhibition, % at 7.5 µM. 300,000 tested, 1.1% active; in the data active = inhibition above about 75%; tested in HMLE shEcad cells
T cruzi inh – T. cruzi replication inhibition; 300,000 tested, 1.4% active; T. cruzi beta-gal in NIH3T3, luminescence, 90 h; inhibition, % (concentration not given with the values); AID 1885;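 active = mean inhibition across valid replicates above about 55%, limit read from the data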;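 also: signal also drops with host cell toxicity which is not excluded here; 0% = plate median of DMSO wells and 100% = zero luminescence signal; higher percent means less beta-gal luminescence so fewer parasites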
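assay system = mouse NIH/3T3 fibroblasts infected with β-gal-expressing T. cruzi Tulahuen C4 | input = 5,000 NIH/3T3 host cells per well | buffer or medium = DMEM plus 2% FBS | timing = 3 h host attachment, then at least 90 h co-culture | measured by = GalScreen luminescence, 60 min | evaluation = luminescence reflecting intracellular parasite burden, expressed as percent inhibition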
PfHsp90 set2 – growth inhibition of yeast expressing Plasmodium Hsp90; S. cerevisiae expressing PfHsp90, BacTiter-Glo ATP, 48 h; yeast lacking PDR1 and PDR3 efflux regulators; inhibition, % at 9.4 µM; 310,000 tested, 0.32% active; AID 504621;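 active = every replicate shows inhibition above about 80%, whatever the replicate mean, limit read from the data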;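 also: 0% = DMSO neutral controls and 100% = 20 µM radicicol positive controls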
HIF activator – HIF pathway transcriptional activation. U2OS HRE-luciferase reporter, luminescence; normalized: DMSO 0%, desferrioxamine 100%. activation, % at 7.5 µM (by protocol). 300,000 tested, 0.32% active. AID 1910;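 active = mean activation of at least 10% of the iron chelator positive control signal, with at least half of replicates also reaching 10%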
* = called active by the depositor; ! = not active in a repeat. Rows were chosen to be rich in hits. Some 3.6% of all compounds tested hit in one or more screens of this group.

Screening Cc1ccc(-c2nn(CCC(=O)O)cc2/C=C\C(=O)c2ccc(Br)cc2)cc1 returned Beta apoptosis -13, SKKanGAS inh 73*, CSC inhib 61, T cruzi inh 7, PfHsp90 set2 -17 and HIF activator -1.
CCOC(=O)c1ccc(NC(=O)CC2S/C(=N/N=C/c3c[nH]c4ccccc34)NC2=O)cc1 (centres undefined) was read as Beta apoptosis -6, SKKanGAS inh 65*, CSC inhib 88*, T cruzi inh 3, PfHsp90 set2 2 and HIF activator 0.
`Cc1ccc(NC(=S)NC2CCSc3ccccc32)cc1C` (centres undefined) gave Beta apoptosis 6, SKKanGAS inh 61*, CSC inhib 1, T cruzi inh -1, PfHsp90 set2 -36 and HIF activator 0.
Screening O=C(Nc1cccc(-c2csc(-c3ccccc3)n2)c1)c1cccs1 returned Beta apoptosis 2, SKKanGAS inh 0, CSC inhib 192*, T cruzi inh 38, PfHsp90 set2 -6 and HIF activator 1.
Cc1c(C(=O)Nc2nonc2-c2ccc(F)cc2)oc2ccc(F)cc12 was read as Beta apoptosis -1, SKKanGAS inh 57*, CSC inhib inconclusive, T cruzi inh -19, PfHsp90 set2 -47 and HIF activator 0.
COC(=O)c1ccc(OC)c(CN2CCCN(Cc3ccc(F)cc3)S2(=O)=O)c1 was read as Beta apoptosis 1, SKKanGAS inh 3, CSC inhib 22, T cruzi inh 57*, PfHsp90 set2 -11 and HIF activator -43.
Cc1ccc(NC(=O)N(Cc2ccco2)C(C)c2ccco2)cc1C (centres undefined) was read as Beta apoptosis 2, SKKanGAS inh 6, CSC inhib 8, T cruzi inh 8, PfHsp90 set2 -1 and HIF activator 0.
`CCOC(=O)c1nn(C)c2[nH]c(=O)n(C)c(=O)c12` gave PfHsp90 set2 -33.
Screening CCOc1ccc(/C(O)=C2/C(=O)C(=O)N(c3ccccn3)C2c2ccc(C)cc2)c(C)c1 (centres undefined) returned Beta apoptosis -11, SKKanGAS inh 40, CSC inhib 1, T cruzi inh -6, PfHsp90 set2 12 and HIF activator 0.
For Brc1ccc(-c2c[n+]3c(n2-c2ccccc2)SCC3)cc1 the results were Beta apoptosis 49, SKKanGAS inh 5, CSC inhib 2, T cruzi inh 47 and HIF activator 0.
`O=C(Cc1ccc(Cl)cc1)c1c[nH]c(C(=O)NCc2cccnc2)c1` gave Beta apoptosis 107*, SKKanGAS inh -4, CSC inhib 13, T cruzi inh -8, PfHsp90 set2 -7 and HIF activator 0.
CC(C)c1ccc(OCC(=O)Nc2cccc(C(=O)Nc3ccccc3C(=O)O)c2)cc1 was read as Beta apoptosis -2, SKKanGAS inh 34, CSC inhib -4, T cruzi inh 18, PfHsp90 set2 1 and HIF activator -1.
Brc1cc(Br)c2ncnc(N3CCCCC3)c2c1 was read as Beta apoptosis 13, SKKanGAS inh 11, CSC inhib 84*, T cruzi inh 2, PfHsp90 set2 -4 and HIF activator 0.
Screening O=C(NCC1CCCO1)c1cc2c([nH]c3ccccc32)c(-c2cccc(Cl)c2)n1 (centres undefined) returned Beta apoptosis 62, SKKanGAS inh 50*, CSC inhib 44, T cruzi inh 50, PfHsp90 set2 12 and HIF activator 0.
CCN(CC)N=Nc1[nH]nc2nc(C)cc(C)c12 was read as Beta apoptosis 9, SKKanGAS inh 5, CSC inhib 0, T cruzi inh 11, PfHsp90 set2 110* and HIF activator 1.
For Cc1ccc(S(=O)(=O)N2CCN(C(=O)n3ccnc3)CC2)cc1 the results were Beta apoptosis 1 and PfHsp90 set2 -13.
For CC1CC(C)C[N+](=C2C=C(N3CCCC3)CC(C)(C)C2)C1 (centres undefined) the results were SKKanGAS inh -13, T cruzi inh 59*, PfHsp90 set2 -17 and HIF activator -1.
Screening CC(=O)C(C(C)=O)C(c1ccccc1)c1nc2ccccc2[nH]c1=O (centres undefined) returned Beta apoptosis 6, SKKanGAS inh -1, CSC inhib -1, T cruzi inh -5, PfHsp90 set2 -2 and HIF activator -3.
COc1cccc(CN(C)CC(=O)Nc2cc3oc4ccccc4c3cc2OC)c1 was read as Beta apoptosis 9, SKKanGAS inh 7, CSC inhib 48, T cruzi inh 39, PfHsp90 set2 -14 and HIF activator 0.
`O=C(CSc1nc(=O)n(CCCN2CCOCC2)c2c1CCC2)Nc1cccc(F)c1` gave Beta apoptosis -3, SKKanGAS inh 0, CSC inhib -14, T cruzi inh 14, PfHsp90 set2 25 and HIF activator -1.
Screening N#C/C(=C(/O)c1cc2ccccc2o1)c1nc2ccccc2s1 returned Beta apoptosis 10, SKKanGAS inh 61*, CSC inhib 108*, T cruzi inh 46, PfHsp90 set2 16 and HIF activator 1.
`CCN1/C(=C/c2ccc3ccccc3[n+]2CC)C=Cc2ccccc21` gave Beta apoptosis 108*, SKKanGAS inh 52*, CSC inhib 44, T cruzi inh 47, PfHsp90 set2 26 and HIF activator 1.
`COc1cc(CNn2c(C)n[nH]c2=S)cc(Br)c1OCc1ccc(F)cc1` gave SKKanGAS inh 2, CSC inhib 10, T cruzi inh 4, PfHsp90 set2 -11 and HIF activator -1.
For NC(=O)c1ccc(-n2nnnc2Oc2ccccc2C(=O)N2CCOCC2)cc1 the results were SKKanGAS inh -3, CSC inhib -3, T cruzi inh -27, PfHsp90 set2 2 and HIF activator -1.
Screening CCCCCc1ccc(OCCC[n+]2ccccc2)c(CCCCC)c1 returned Beta apoptosis 113*, SKKanGAS inh 40, CSC inhib 11, T cruzi inh 75*, PfHsp90 set2 -24 and HIF activator -1.
Screening COc1ccc(CNC(=O)C2CSC(=O)C2)cc1 (centres undefined) returned Beta apoptosis -16, SKKanGAS inh 1, CSC inhib -9, T cruzi inh 56*, PfHsp90 set2 6 and HIF activator 0.
Screening Cc1ccc2oc(C(=O)NCc3ccc4c(c3)OCO4)c(C)c2c1 returned Beta apoptosis -6, SKKanGAS inh -4, CSC inhib 23, T cruzi inh 2, PfHsp90 set2 -11 and HIF activator -1.
Screening CCOC(=O)CN1C(=N)N(c2nc(NC(C)C)nc(NC(C)C)n2)CC1=O returned Beta apoptosis -4, SKKanGAS inh -6, CSC inhib -8, T cruzi inh 2, PfHsp90 set2 -2 and HIF activator 11*.
`COc1cccc(-c2ccc3c(c2)C2CC3CCN2C(C)=O)c1` (centres undefined) gave PfHsp90 set2 -22.

Assay outcomes as filed in PubChem.
